ChEMBL document CHEMBL1154743, “A novel potent nicotinamide phosphoribosyltransferase inhibitor synthesized via click chemistry” (J Med Chem, 2010)

Columns and labels:
Type in all cases: functional
SH-SY5Y = experiment: Cytotoxicity against human SH-SY5Y cells assessed as reduction of total cellular NAD(P) level at 300 nM relative to control; set-up: scale not given: the % may be the effect or the level left
Outline: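 Total cellular NAD levels in SH-SY5Y cells screened at a single fixed concentration of 300 nM. Expressed relative to control, n = 10.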

A549 = experiment: Growth inhibition of human A549 cells by sulforhodamine B assay
NCI-H226 = experiment: Growth inhibition of human NCI-H226 cells by sulforhodamine B assay
NCI-H23 = experiment: Growth inhibition of human NCI-H23 cells by sulforhodamine B assay
NCI-H460 = experiment: Growth inhibition of human NCI-H460 cells by sulforhodamine B assay
HCC 2998 = experiment: Growth inhibition of human HCC2998 cells by sulforhodamine B assay
HCT-15 = experiment: Growth inhibition of human HCT15 cells by sulforhodamine B assay
HT-29 = experiment: Growth inhibition of human HT-29 cells by sulforhodamine B assay
KM12 = experiment: Growth inhibition of human KM12 cells by sulforhodamine B assay
SW-620 = experiment: Growth inhibition of human SW620 cells by sulforhodamine B assay
SNB-19 = experiment: Growth inhibition of human SNB19 cells by sulforhodamine B assay
U-251 = experiment: Growth inhibition of human U251 cells by sulforhodamine B assay
LOX IMVI = experiment: Growth inhibition of human LOXIMVI cells by sulforhodamine B assay
MDA-MB-435 = experiment: Growth inhibition of human MDA-MB-435 cells by sulforhodamine B assay
SK-MEL-2 = experiment: Growth inhibition of human SK-MEL-2 cells by sulforhodamine B assay
UACC-257 = experiment: Growth inhibition of human UACC257 cells by sulforhodamine B assay
OVCAR-3 = experiment: Growth inhibition of human OVCAR-3 cells by sulforhodamine B assay
OVCAR-5 = experiment: Growth inhibition of human OVCAR5 cells by sulforhodamine B assay
NCI/ADR-RES = experiment: Growth inhibition of human NCI/ADR-RES cells by sulforhodamine B assay
SK-OV-3 = experiment: Growth inhibition of human SKOV3 cells by sulforhodamine B assay
A498 = experiment: Growth inhibition of human A498 cells by sulforhodamine B assay
ACHN = experiment: Growth inhibition of human ACHN cells by sulforhodamine B assay
RXF 393 = experiment: Growth inhibition of human RXF393 cells by sulforhodamine B assay
TK-10 = experiment: Growth inhibition of human TK10 cells by sulforhodamine B assay
PC-3 = experiment: Growth inhibition of human PC3 cells by sulforhodamine B assay
MCF7 = experiment: Growth inhibition of human MCF7 cells by sulforhodamine B assay
[1] = read-out: LC50 (the source's name)

O=C(CCCCCCCn1cc(-c2cccnc2)nn1)Nc1ccccc1-c1ccccc1
Activity (SH-SY5Y): 9.9%
GI50 (A549): 2.1 µM
TGI (A549): > 100 µM
CC50 (A549; [1]): > 100 µM
GI50 (NCI-H226): 15.5 µM
TGI (NCI-H226): 51.7 µM
CC50 (NCI-H226; [1]): > 100 µM
GI50 (NCI-H23): 15.1 µM
TGI (NCI-H23): > 100 µM
CC50 (NCI-H23; [1]): > 100 µM
GI50 (NCI-H460): 0.724 µM
TGI (NCI-H460): > 100 µM
CC50 (NCI-H460; [1]): > 100 µM
GI50 (HCC 2998): 0.7 µM
TGI (HCC 2998): > 100 µM
CC50 (HCC 2998; [1]): > 100 µM
GI50 (HCT-15): 0.257 µM
TGI (HCT-15): > 100 µM
CC50 (HCT-15; [1]): > 100 µM
GI50 (HT-29): 0.46 µM
TGI (HT-29): > 100 µM
CC50 (HT-29; [1]): > 100 µM
GI50 (KM12): 1.03 µM
TGI (KM12): 27.2 µM
CC50 (KM12; [1]): > 100 µM
GI50 (SW-620): 0.0615 µM
TGI (SW-620): > 100 µM
CC50 (SW-620; [1]): > 100 µM
GI50 (SNB-19): 0.45 µM
TGI (SNB-19): > 100 µM
CC50 (SNB-19; [1]): > 100 µM
GI50 (U-251): 0.521 µM
TGI (U-251): > 100 µM
CC50 (U-251; [1]): > 100 µM
GI50 (LOX IMVI): 10.1 µM
TGI (LOX IMVI): > 100 µM
CC50 (LOX IMVI; [1]): > 100 µM
GI50 (MDA-MB-435): 0.399 µM
TGI (MDA-MB-435): 13.3 µM
CC50 (MDA-MB-435; [1]): > 100 µM
GI50 (SK-MEL-2): 12.8 µM
TGI (SK-MEL-2): 46.2 µM
CC50 (SK-MEL-2; [1]): 57 µM
GI50 (UACC-257): 13.3 µM
TGI (UACC-257): 30.3 µM
CC50 (UACC-257; [1]): 69.3 µM
GI50 (OVCAR-3): 5.19 µM
TGI (OVCAR-3): > 100 µM
CC50 (OVCAR-3; [1]): > 100 µM
GI50 (OVCAR-5): 0.268 µM
TGI (OVCAR-5): > 100 µM
CC50 (OVCAR-5; [1]): > 100 µM
GI50 (NCI/ADR-RES): 0.0814 µM
TGI (NCI/ADR-RES): 33.1 µM
CC50 (NCI/ADR-RES; [1]): > 100 µM
GI50 (SK-OV-3): 20.5 µM
TGI (SK-OV-3): > 100 µM
CC50 (SK-OV-3; [1]): > 100 µM
GI50 (A498): 15.9 µM
TGI (A498): > 100 µM
CC50 (A498; [1]): > 100 µM
GI50 (ACHN): 18.7 µM
TGI (ACHN): > 100 µM
CC50 (ACHN; [1]): > 100 µM
GI50 (RXF 393): 100 µM
TGI (RXF 393): > 100 µM
CC50 (RXF 393; [1]): > 100 µM
GI50 (TK-10): 18.2 µM
TGI (TK-10): > 100 µM
CC50 (TK-10; [1]): > 100 µM
GI50 (PC-3): 0.467 µM
TGI (PC-3): 42.8 µM
CC50 (PC-3; [1]): > 100 µM
GI50 (MCF7): 3.42 µM
TGI (MCF7): 50.1 µM
CC50 (MCF7; [1]): > 100 µM
